From ChEMBL document CHEMBL4038284, “Synthesis of novel quinoline-based 4,5-dihydro-1H-pyrazoles as potential anticancer, antifungal, antibacterial and antiprotozoal agents” (Eur J Med Chem, 2017)
Values after ≈ are worked out from the molar mass of the structure shown.

Columns and labels:
Candida albicans [1] = assay: Growth inhibition of Candida albicans ATCC 10231 at 31.25 ug/ml incubated for 48 hrs under dark condition by broth microdilution method relative to control; assay type: functional; settings: ATCC 10231, 48 h, read-out: GI
Outline: (§1)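 CLSI M27-A3 broth microdilution in RPMI-1640, DMSO ≤1%. Inoculum 1-5 × 10^3 CFU/mL. Incubated 48 h at 30 °C, dark. % inhibition = 100 − (OD405 test − sterility control)/(OD405 growth control − sterility control), with growth and sterility control wells. Triplicate.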

Leishmania panamensis = assay: Antileshmanial activity against EpiR/GFP fused Leishmania panamensis MHOM/CO/87/UA140 intracellular amastigotes infected in human […] cells after 72 hrs by flow cytometric method; assay type: functional, cell-based; settings: MHOM/CO/87/UA140, 72 h
Outline: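 PMA-treated U-937 cells (3 × 10^5 cells/mL) infected with stationary-phase GFP L. panamensis promastigotes (15:1), 3 h at 34 °C, then washed. After 24 h, compounds added at 50, 12.5, 3.125 and 0.78 µg/mL for 72 h at 37 °C. EC50 by Probit; triplicate, two experiments.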

Klebsiella pneumoniae [2] = assay: Antibacterial activity against ESBL positive Klebsiella pneumoniae ATCC 700603 after 24 hrs by resazurin dye based microdilution assay; assay type: functional; settings: Klebsiella pneumoniae, 700603, 24 h
Outline: (§2)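 MIC taken as the lowest concentration giving visible inhibition and/or by resazurin (1 mg/mL). Gentamicin was the control. Run in duplicate, repeated at least three times.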

Candida albicans [3] = assay: Antifungal activity against Candida albicans ATCC 10231 incubated for 48 hrs under dark condition by broth microdilution method; assay type: functional; settings: ATCC 10231, 48 h
Outline: (§3)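 CLSI M27-A3 broth microdilution in RPMI-1640, DMSO ≤1%, compounds at 250-0.98 µg/mL final. Inoculum 1-5 × 10^3 CFU/mL. Incubated 48 h at 30 °C in a moist dark chamber, read at OD405. MIC80 and MIC50 taken from % inhibition dose-response curves (mean ± SEM, triplicate). Amphotericin B was the positive control.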

Cryptococcus neoformans [4] = assay: Growth inhibition of Cryptococcus neoformans ATCC 32264 at 7.8 ug/ml incubated for 48 hrs under dark condition by broth microdilution method relative to control; assay type: functional; settings: ATCC 32264, 48 h, read-out: GI; outline: as §1
Cryptococcus neoformans [5] = assay: Growth inhibition of Cryptococcus neoformans ATCC 32264 at 3.4 ug/ml incubated for 48 hrs under dark condition by broth microdilution method relative to control; assay type: functional; settings: ATCC 32264, 48 h, read-out: GI
Candida albicans [6] = assay: Growth inhibition of Candida albicans ATCC 10231 at 15.62 ug/ml incubated for 48 hrs under dark condition by broth microdilution method relative to control; assay type: functional; settings: ATCC 10231, 48 h, read-out: GI; outline: as §1
Candida albicans [7] = assay: Growth inhibition of Candida albicans ATCC 10231 at 62.5 ug/ml incubated for 48 hrs under dark condition by broth microdilution method relative to control; assay type: functional; settings: ATCC 10231, 48 h, read-out: GI; outline: as §1
Trypanosoma cruzi = assay: Antitrypanosomal activity against Trypanosoma cruzi Tulahuen intracellular amastigote harboring LacZ infected in human U937 cells after 72 hrs by CPRG/Nonidet reagent based spectrophotometric method; assay type: functional, cell-based; settings: U-937, 72 h
Outline: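 U-937 cells at 2.5 × 10^5 cells/mL in RPMI-1640 with 10% serum and 0.1 µg/mL PMA were infected with β-galactosidase-transfected Tulahuen epimastigotes at 5 parasites per cell. Infected cells were exposed to 50, 12.5, 3.125 and 0.78 µg/mL for 72 h. CPRG (100 uM) and 0.1% Nonidet P-40 were added for 3 h, read at 570 nm. EC50 by Probit. Triplicate, at least two experiments; benznidazole as reference.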

Plasmodium falciparum = assay: Antiplasmodial activity against chloroquine-sensitive Plasmodium falciparum 3D7 assessed as reduction in parasitic LDH activity after 48 hrs by Malstat reagent based […] method; assay type: functional; settings: 3D7, 48 h
Outline: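 Unsynchronized P. falciparum 3D7 at 0.5% parasitemia and 1% hematocrit in RPMI with 3% Albumax II. Exposed to 100, 25, 6.25 and 1.56 µg/mL for 48 h at 37 °C under 90% N2/5% CO2/5% O2. After three freeze-thaw cycles, LDH measured with Malstat and NBT/PES, 1 h in the dark, read at 650 nm. IC50 by Probit; triplicate, ≥2 experiments.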

Candida albicans [8] = assay: Growth inhibition of Candida albicans ATCC 10231 at 3.4 ug/ml incubated for 48 hrs under dark condition by broth microdilution method relative to control; assay type: functional; settings: ATCC 10231, 48 h, read-out: GI
Pseudomonas aeruginosa = assay: Antibacterial activity against Pseudomonas aeruginosa ATCC 27853 after 24 hrs by resazurin dye based microdilution assay; assay type: functional; settings: ATCC 27853, 24 h; outline: as §2
Candida albicans [9] = assay: Growth inhibition of Candida albicans ATCC 10231 at 250 ug/ml incubated for 48 hrs under dark condition by broth microdilution method relative to control; assay type: functional; settings: ATCC 10231, 48 h, read-out: GI; outline: as §1
Cryptococcus neoformans [10] = assay: Growth inhibition of Cryptococcus neoformans ATCC 32264 at 15.62 ug/ml incubated for 48 hrs under dark condition by broth microdilution method relative to control; assay type: functional; settings: ATCC 32264, 48 h, read-out: GI; outline: as §1
U-937 = assay: Cytotoxicity against human U937 cells after 72 hrs by MTT assay; assay type: cell-based; settings: u-937, 72 h
Outline: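 Exponentially growing U-937 at 1 × 10^5 cells/mL in RPMI-1640 with 10% FBS were exposed to 200, 50, 12.5 and 3.125 µg/mL for 72 h at 37 °C, 5% CO2. MTT for 3 h, stopped with isopropanol/SDS, formazan read at 570 nm, blank-corrected. LC50 by Probit from % viability against untreated cells. Triplicate, at least two independent experiments.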

Cryptococcus neoformans [11] = assay: Growth inhibition of Cryptococcus neoformans ATCC 32264 at 62.5 ug/ml incubated for 48 hrs under dark condition by broth microdilution method relative to control; assay type: functional; settings: ATCC 32264, 48 h, read-out: GI; outline: as §1
Cryptococcus neoformans [12] = assay: Growth inhibition of Cryptococcus neoformans ATCC 32264 at 31.25 ug/ml incubated for 48 hrs under dark condition by broth microdilution method relative to control; assay type: functional; settings: ATCC 32264, 48 h, read-out: GI; outline: as §1
Staphylococcus aureus [13] = assay: Antibacterial activity against vancomycin-intermediate Staphylococcus aureus after 24 hrs by resazurin dye based microdilution assay; assay type: functional; outline: as §2
Staphylococcus aureus [14] = assay: Antibacterial activity against methicillin-sensitive Staphylococcus aureus ATCC 25923 after 24 hrs by resazurin dye based microdilution assay; assay type: functional; settings: ATCC 25923, 24 h; outline: as §2
Cryptococcus neoformans [15] = assay: Growth inhibition of Cryptococcus neoformans ATCC 32264 at 250 ug/ml incubated for 48 hrs under dark condition by broth microdilution method relative to control; assay type: functional; settings: ATCC 32264, 48 h, read-out: GI; outline: as §1
Staphylococcus aureus [16] = assay: Antibacterial activity against methicillin-resistant Staphylococcus aureus ATCC 43300 after 24 hrs by resazurin dye based microdilution assay; assay type: functional; settings: ATCC 43300, 24 h
Outline: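 Broth microdilution in Mueller Hinton broth, inoculum 5 × 10^5 – 8 × 10^5. Compound stocks diluted in MHB with 5% DMSO and 0.1% Tween 80. Incubation 24 h at 35-37 °C. MIC is the lowest concentration with visible growth inhibition and/or by resazurin (1 mg/mL) read-out. Gentamicin as control. Run in duplicate, replicated at least three times.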

Cryptococcus neoformans [17] = assay: Growth inhibition of Cryptococcus neoformans ATCC 32264 at 125 ug/ml incubated for 48 hrs under dark condition by broth microdilution method relative to control; assay type: functional; settings: ATCC 32264, 48 h, read-out: GI; outline: as §1
Escherichia coli = assay: Antibacterial activity against Escherichia coli ATCC 25922 after 24 hrs by resazurin dye based microdilution assay; assay type: functional; settings: ATCC 25922, 24 h; outline: as §2
Candida albicans [18] = assay: Growth inhibition of Candida albicans ATCC 10231 at 7.8 ug/ml incubated for 48 hrs under dark condition by broth microdilution method relative to control; assay type: functional; settings: ATCC 10231, 48 h, read-out: GI; outline: as §1
Neisseria gonorrhoeae = assay: Antibacterial activity against beta lactamase positive Neisseria gonorrhoeae ATCC 31426 by oxidase test; assay type: functional
Outline: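 Agar dilution MIC on GC agar with 1% isovitalex containing increasing compound concentrations. Plates inoculated with about 1×10^4 CFU (5 µL). MIC is the lowest concentration that inhibited growth, with growth confirmed by oxidase test. Run in duplicate, repeated at least three times.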

Klebsiella pneumoniae [19] = assay: Antibacterial activity against carbapenemase positive Klebsiella pneumoniae BAA 1705 after 24 hrs by resazurin dye based microdilution assay; assay type: functional; settings: BAA 1705, 24 h; outline: as §2
Cryptococcus neoformans [20] = assay: Antifungal activity against Cryptococcus neoformans ATCC 32264 incubated for 48 hrs under dark condition by broth microdilution method; assay type: functional; settings: ATCC 32264, 48 h; outline: as §3
Candida albicans [21] = assay: Growth inhibition of Candida albicans ATCC 10231 at 125 ug/ml incubated for 48 hrs under dark condition by broth microdilution method relative to control; assay type: functional; settings: ATCC 10231, 48 h, read-out: GI; outline: as §1

**Q.** Which results are given for `COc1ccc(C2=NN(C(C)=O)C(c3cccc(Nc4ccnc5cc(Cl)ccc45)c3)C2)cc1` (stereo not given)?
**A.** inhibition of growth at 31.25 µg/mL (Candida albicans [1]): 16.9%; EC50 (Leishmania panamensis): 2.98 mg/L (≈ 6.33 µM); MIC (Klebsiella pneumoniae [2]): > 1000 mg/L; MIC50 (Candida albicans [3]): ≥ 250 mg/L; MIC80 (Candida albicans [3]): ≥ 250 mg/L; inhibition of growth at 7.8 µg/mL (Cryptococcus neoformans [4]): 7.99%; inhibition of growth at 3.4 µg/mL (Cryptococcus neoformans [5]): 4.82%; inhibition of growth at 15.62 µg/mL (Candida albicans [6]): 14.2%; inhibition of growth at 62.5 µg/mL (Candida albicans [7]): 20.4%; EC50 (Trypanosoma cruzi): 3.44 mg/L (≈ 7.3 µM); EC50 (Plasmodium falciparum): 13.8 mg/L (≈ 29.3 µM); inhibition of growth at 3.4 µg/mL (Candida albicans [8]): 6.14%; MIC (Pseudomonas aeruginosa): > 1000 mg/L; inhibition of growth at 250 µg/mL (Candida albicans [9]): 37.5%; inhibition of growth at 15.62 µg/mL (Cryptococcus neoformans [10]): 13.9%; LC50 (U-937): 4.9 mg/L (≈ 10.4 µM); inhibition of growth at 62.5 µg/mL (Cryptococcus neoformans [11]): 22.4%; inhibition of growth at 31.25 µg/mL (Cryptococcus neoformans [12]): 20.2%; MIC (Staphylococcus aureus [13]): > 1000 mg/L; MIC (Staphylococcus aureus [14]): > 1000 mg/L; inhibition of growth at 250 µg/mL (Cryptococcus neoformans [15]): 72.2%; MIC (Staphylococcus aureus [16]): > 1000 mg/L; inhibition of growth at 125 µg/mL (Cryptococcus neoformans [17]): 45%; MIC (Escherichia coli): > 1000 mg/L; inhibition of growth at 7.8 µg/mL (Candida albicans [18]): 7.64%; MIC (Neisseria gonorrhoeae): > 1000 mg/L; MIC (Klebsiella pneumoniae [19]): > 1000 mg/L; MIC50 (Cryptococcus neoformans [20]): 250 mg/L (≈ 531 µM); MIC80 (Cryptococcus neoformans [20]): ≥ 250 mg/L; inhibition of growth at 125 µg/mL (Candida albicans [21]): 33.4%
